In the library only some 3.8% were active in any assay of this set; here they are far more common.
ARNT TACC3 PPI – disruptors of human ARNT/TACC3 interaction; Q9Y6A5; AlphaScreen His-ARNT PAS-B/GST-TACC3 binding, luminescence; TACC3 fragment carries E629A point mutation; inhibition, % at 9.99 µM; hit rate 0.66% among 390,000;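 active = mean inhibition of replicates at least 50% and at least half of replicates each reaching 50%; inconclusive = half or more replicates reach 50% but mean below 50%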;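 note: 0% = complete ARNT plus TACC3 wells and 100% = ARNT alone without TACC3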
Xi reactivation – activators of X-chromosome reactivation in mouse fibroblasts | XiGFP mouse fibroblasts, % GFP-positive cells imaging, 3 d; cells co-treated with 5-aza-dC sensitizer; scaled so ellipticine positive control = 100% | hit rate 0.055% among 360,000 | activation, % at 7.58 µM;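 active = mean normalized replicate activation at least 10% and every replicate at or above 10%; inconclusive = only one of the two criteria met; inactive = mean below 10% and not all replicates reach 10%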;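 note: 0% = median of on-plate neutral control wells and 100% = ellipticine 6 µM median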
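System: 68-5-11 XiGFP fibroblast line | Buffer or medium: DMEM containing 5-aza-dC | Compound: Single point | Times: Compounds 3 days, fix/stain 15 min at room temperature | Benchmarks: Positive control ellipticine, 6 µM final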
FN deposit inh – fibronectin deposition inhibition. inhibition, % at 12.6 µM. hit rate 0.086% among 350,000. AH1F fibroblasts, Alexa488-fibronectin deposition fluorescence, overnight;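 active = mean inhibition across replicates of 30% or more, regardless of how many single replicates reach that level; inconclusive = mean under 30% yet at least half of replicates reach 30%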;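 note: positive control wells lacked labelled fibronectin entirely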
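Assay system: AH1F fibroblasts / Quantity: 10000 cells per well / Medium: DMEM plus 2% serum, read in PBS / Reagent: labelled fibronectin 24 nM / Dosing: single dose, pinned / Times: 1 h cell attachment, overnight exposure to compound and label / Signal: fluorescence, ex 485 nm, em 525 nm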
SIRT5 block – blocks human SIRT5 desuccinylation of peptide | Q9NXA8 | Purified SirT5, succinyl-peptide AMC, trypsin-coupled fluorescence | inhibition, % at 15 µM | hit rate 1.1% among 330,000 | AID 652115; in the data active = inhibition above about 15%; inconclusive = no clear call, values can overlap the other calls
Target sequence (Q9NXA8 whole entry, looked up): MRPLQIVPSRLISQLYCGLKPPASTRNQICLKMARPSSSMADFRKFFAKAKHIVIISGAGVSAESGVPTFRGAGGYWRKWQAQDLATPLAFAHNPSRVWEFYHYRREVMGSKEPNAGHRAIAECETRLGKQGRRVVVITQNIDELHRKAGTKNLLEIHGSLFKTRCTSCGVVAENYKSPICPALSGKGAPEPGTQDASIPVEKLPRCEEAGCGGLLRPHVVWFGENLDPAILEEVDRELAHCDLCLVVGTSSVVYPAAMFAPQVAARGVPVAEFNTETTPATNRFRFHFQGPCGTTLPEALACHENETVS
FGF22 binding – shifts melting point of recombinant human FGF22; Q9HCT0; recombinant FGF22 thermal shift, SYPRO orange fluorescence; percent of sucrose octasulfate shift, DMSO zero; activity (Tm shift, normalised), % at 9.99 µM; hit rate 1.5% among 340,000; AID 651658;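 active = mean Tm shift, scaled 0 neutral to 100 positive control, at about 1.3% or above, every replicate too, limit read from the data; inconclusive = no clear call, values can overlap the other calls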
Target sequence (Q9HCT0 whole entry, looked up): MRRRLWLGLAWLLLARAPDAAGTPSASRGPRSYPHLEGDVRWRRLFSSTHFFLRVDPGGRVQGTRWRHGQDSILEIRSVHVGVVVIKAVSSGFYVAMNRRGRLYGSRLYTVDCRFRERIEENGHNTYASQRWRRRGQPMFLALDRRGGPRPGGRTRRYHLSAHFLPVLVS
DENV2 CPE – DENV2-induced cell death inhibition. hit rate 1.7% among 350,000. CPE inhibition, % at 9.99 µM. DENV2-infected cells, cytopathic effect rescue, plate reader; in the data active = CPE inhibition above about 20%, passing the limit was not always enough; inconclusive = no clear call, values can overlap the other calls; tested in BHK-21 cells;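 note: 0% = median of neutral control wells and 100% = median of positive control wells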
An asterisk follows results filed as active; ? = inconclusive; . = not tested or not shown; ! = not active in a repeat.

SMILES	ARNT TACC3 PPI	Xi reactivation	FN deposit inh	SIRT5 block	FGF22 binding	DENV2 CPE
COc1cc(C(=O)N2CCN(c3ccccc3)CC2)c([N+](=O)[O-])cc1OC	-4	0	-2	1	43*	0
CCCC(=O)Nc1ccc2c(c1)C(=O)N(C)C[C@H](OC)[C@@H](C)CN(CC1CCOCC1)[C@@H](C)CO2	.	0	4	.	.	.
CC(C)CC#Cc1ccc2c(c1)O[C@H](CN(C)C(=O)CN(C)C)[C@@H](C)CN([C@@H](C)CO)S2(=O)=O	5	-1	9	-4	0	.
C/C=C/c1ccc2c(c1)O[C@@H](CN(C)C(=O)c1ccc3c(c1)OCO3)[C@H](C)CN([C@@H](C)CO)S2(=O)=O	5	-1	-26	0	0	12
COc1ccc(NC(=O)Nc2ccc3c(c2)C(=O)N([C@@H](C)CO)C[C@@H](C)[C@H](CN(C)S(C)(=O)=O)OCCCC[C@@H](C)O3)cc1	-8	0	.	-2	-1	-6
CCCNC(=O)N1[C@H](CO)[C@@H](c2ccccc2)C12CN(C(=O)C1CCCCC1)C2	.	0	5	-5	0	85*
COc1ccc2c3c(n(C)c2c1)[C@@H](CO)NCC31CCN(S(=O)(=O)c2cccc(F)c2)CC1	.	0	.	.	.	.
O=C(/C=C/c1ccc(O)cc1)c1ccccc1	-2	0	-5	2	1.3*	-1
C[C@@H]1CN([C@H](C)CO)S(=O)(=O)c2ccc(-c3ccccc3F)cc2O[C@@H]1CN(C)CC1CC1	11	-1	-18	-2	0	17
O[C@H]1CN(CC2CCCCC2)[C@@H](c2ccc(Cl)cc2)C[C@@H]1n1cc(C2CC2)nn1	.	1	.	8	0	45*
Cc1cccc(CN2CCN(C(=O)c3cccc4ccccc34)CC2)c1	-2	0	3	-8	0	43*
C[C@@H]1CCCCO[C@@H](CN(C)C(=O)c2ccccc2)[C@@H](C)CN([C@@H](C)CO)C(=O)c2cc(NC(=O)Cc3ccccc3)ccc2O1	2	0	.	1	1	7
CCN(C(=O)COC(=O)CNC(=O)c1ccccc1C)C1=CCCCC1	-8	0	-18	24*	0	17
C[C@H](CO)N1C[C@H](C)[C@@H](CN(C)Cc2ccc(Cl)c(Cl)c2)Oc2ccc(NC(=O)CCCCCC(=O)Nc3ccccc3N)cc2CC1=O	.	0	.	26*	-1	-6
COC(=O)[C@]1(Cc2ccccc2)N[C@H](CN(C)C(=O)c2ccc(F)cc2)[C@@H]2C(=O)N(C)C(=O)[C@@H]21	3	0	-3	.	43*	?
O=C(NCC[C@@H]1CC[C@@H](NC(=O)C2CC2)[C@H](CO)O1)c1cc(Cl)cc(Cl)c1	-15	0	.	10	0	1
COc1cccc(CNC(=O)C[C@H]2CC[C@@H](NC(=O)C3CC3)[C@@H](CO)O2)c1	-7	-1	-15	2	0	-12
CCOC(=O)c1ccc(NC(=O)Cn2ncc(Cl)c(Cl)c2=O)cc1	.	1	32*	-4	-1	0
CCOC(=O)[C@@H]1[C@H]2COc3ccccc3[C@@H]2N2C(=O)N(c3ccc(F)cc3)C(=O)[C@@]12C	0	0	2	-3	45*	.
O=C(CN1C(=O)NC2NC(=O)NC21)N/N=C/c1ccccc1O (centres undefined)	66*	0	15	-2	0	16
CCC(=O)N1[C@H](CO)[C@H](c2ccccc2)[C@H]1CNC(=O)CN1CCOCC1	-3	0	-15	0	0	-3
COc1cccc(CNC(=O)[C@H]2[C@H](CO)[C@H]3Cn4c(ccc(-c5cccc(OC)c5)c4=O)[C@H]3N2C)c1	3	0	.	-3	0	-6
C[C@H](CO)N1C[C@H](C)[C@H](CN(C)C)Oc2ccc(NS(=O)(=O)c3ccccc3)cc2C1=O	.	0	3	0	.	4
CCCNC(=O)N1[C@H](CO)[C@@H](c2ccccc2)C12CN(C(=O)CC1CC1)C2	.	0	.	1	0	-2
Cc1cccc(NC(=S)NC23CN4CN(CN(C4)C2)C3)c1C	-1	0	-8	-1	44*	?
SMILES	ARNT TACC3 PPI	Xi reactivation	FN deposit inh	SIRT5 block	FGF22 binding	DENV2 CPE
Cc1cc2oc3ccc(NCCCN4CCOCC4)cc3c(=O)c2cc1C	.	0	6	-1	0	37*
CCN1[C@@H]2c3ccc(-c4ccccc4)c(=O)n3C[C@H]1[C@H](CO)[C@H]2C(=O)NC1CCC1	-4	1	.	-12	0	3
Cc1ccccc1C(=O)/C(C#N)=N/Nc1c(C)n(C)n(-c2ccccc2)c1=O	57*	0	4	.	.	.
CCn1nc(C(=O)OCC(=O)N(CC(C)C)c2c(N)n(Cc3ccccc3)c(=O)[nH]c2=O)c2ccccc2c1=O	1	0	2	-1	9.2*	4
Cc1noc(C)c1NC(=O)Nc1cccc2c1O[C@H](CN(C)S(=O)(=O)c1ccc(F)cc1)[C@H](C)CN([C@@H](C)CO)C2=O	1	0	.	2	1	7
O=C(C1CCOCC1)N1CC2(C1)[C@H](c1ccccc1)[C@@H](CO)N2Cc1ccc(Cl)cc1	.	0	.	1	0	29*
Cc1noc(C)c1S(=O)(=O)N(C)C[C@H]1Oc2c(NC(=O)c3nc4ccccc4s3)cccc2C(=O)N([C@H](C)CO)C[C@H]1C	.	0	15	.	.	.
NCC1C2CCC(O2)C1CO (centres undefined)	.	1	10	.	45*	?
COc1cc(C2CC(=O)Oc3c(C(CCN4CCCC(C)C4)c4ccc(N(C)C)cc4)c(OC)cc(OC)c32)cc(OC)c1OC (centres undefined)	29	0	16	0	0	51*
O=C(CN1C(=O)NC2(CCCCCCC2)C1=O)N1CCc2ccccc2C1	1	.	8	.	.	.
C/C=C/c1ccc([C@H]2[C@@H](CO)N(C(=O)C3CCC3)[C@H]2CNC(=O)CN(C)C)cc1	.	0	-19	1	.	3
COc1ccc(S(=O)(=O)Nc2ccc3c(c2)C(=O)N([C@H](C)CO)C[C@@H](C)[C@H](CN(C)S(=O)(=O)c2ccc(F)cc2)O3)cc1	-2	0	-17	3	0	25*
O=C(C[C@H]1CC[C@H]2[C@@H](COC[C@@H](O)CN2Cc2ccc(Oc3ccccc3)cc2)O1)N1CCc2ccccc2C1	-6	0	-6	1	0	13

Assay outcomes as filed in PubChem BioAssay.
